MC4R ag barr: agonists of human melanocortin 4 receptor (MC4R) beta-arrestin; activation, % at 8.9 µM; U2OS MC4R beta-arrestin complementation, luminescence; percent of melanotan II response, DMSO zero; 360,000 tested, 0.98% active; AID 540308; P32245;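 active = activation above a per-plate cutoff, the mean activation of sample wells on that plate plus 3 SD, cut at about 8% in these data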
Target sequence (P32245 whole entry, looked up): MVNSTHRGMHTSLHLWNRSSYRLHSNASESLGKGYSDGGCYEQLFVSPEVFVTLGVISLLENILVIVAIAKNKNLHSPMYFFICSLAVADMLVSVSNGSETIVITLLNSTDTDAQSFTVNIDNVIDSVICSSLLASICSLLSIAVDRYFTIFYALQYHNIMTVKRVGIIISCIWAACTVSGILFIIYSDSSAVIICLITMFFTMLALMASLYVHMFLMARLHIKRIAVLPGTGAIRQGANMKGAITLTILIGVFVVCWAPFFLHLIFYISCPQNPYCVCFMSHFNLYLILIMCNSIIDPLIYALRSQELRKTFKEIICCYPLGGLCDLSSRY
A1 inh: inhibitors of the anti-apoptotic protein A1, read as caspase activation; caspase activation, % (concentration not given with the values); 330,000 tested, 0.066% active; MEF A1-2A-BIM cells, Caspase-Glo 3/7 luminescence, 3 h; percent of clofoctol response, vehicle zero;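 active = over half of replicate activation scores above 10%, or exactly half above 10 with the replicate mean above 10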
MC4R antag cAMP: blocks human MC4R cAMP signaling. MC4R-expressing cells, MTII-stimulated cAMP, LANCE TR-FRET. inhibition, % at 6.5 µM. P32245. 360,000 tested, 0.48% active;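 active = inhibition above its plate's cutoff, the mean of tested wells on that plate plus 3 SD, cut at about 29% in these data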;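 also: 0% = Melanotan II alone and 100% = Melanotan II plus saturating MCL0020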
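System: U2OS cells stably expressing human melanocortin 4 receptor (MC4R). Reagent: Melanotan II challenge after compound preincubation. Doses: 6.5 µM. Times: 30-min compound, 1-h challenge, 1-h detection, room temperature. Measured by: TR-FRET with Eu-cAMP and labeled anti-cAMP, 671 nm. Replicates: singlicate.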
CHOP UPR activ: activators of apoptotic arm of unfolded protein response (CHOP). 330,000 tested, 0.34% active. CHO-CHOP luciferase reporter, UPR activation, luminescence; percent of tunicamycin response over DMSO baseline. activation, % at 10 µM;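 active = at 10 µM dose, activation of 40% or more, normalized to positive control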;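 also: 100% = tunicamycin at 10 µg/mL and 0% = DMSO alone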
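Evaluation: % reporter activation, DMSO baseline versus tunicamycin full activation; System: CHO-CHOP luciferase reporter cell line; Input: 500 cells/well; Incubation: 6 h compound treatment, 37 °C; Measured by: Steady-Glo luciferase luminescence; Dosing: one dose, 10 µM in 0.5% DMSO; Buffer or medium: F12 medium, 10% FBS; Benchmarks: positive tunicamycin 10 µg/mL, negative DMSO alone.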
XBP1 UPR activ: adaptive UPR (XBP1) activation; activation, % at 20 µM; CHO-XBP1 luciferase reporter, IRE1-XBP1 UPR activation, luminescence; percent of tunicamycin response, DMSO as zero; AID 463104; 330,000 tested, 0.33% active;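 active = versus positive control, 20 µM dose yields 30% or more activation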;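 also: 100% = tunicamycin at 10 µg/mL and 0% = DMSO only wells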
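Assay system: IRE1-XBP1 luciferase reporter CHO line. Input: 1000 cells/well. Buffer or medium: F12 with 10% serum. Doses: 20 µM, 1% DMSO. Times: overnight seeding at 37 °C, 6 h compound treatment at 37 °C. Technique: Steady-Glo luciferase glow luminescence, 10 min after reagent addition.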
An asterisk follows results filed as active; . = not tested or not shown; ! = repeats disagree. Hits are enriched below; roughly 2% of the tested compounds scored in any of these assays.

SMILES	MC4R ag barr	A1 inh	MC4R antag cAMP	CHOP UPR activ	XBP1 UPR activ
COc1ccc(/C=C/C(=O)OCC(=O)c2ccc3c(c2)NC(=O)CO3)cc1	13*	0	9	1	1
OC(c1ccc(F)cc1)c1nc(-c2cc3ccccc3o2)cs1 (centres undefined)	7	.	12	.	.
CN(C)c1ccc(C#Cc2ccc3cc(CCO)oc(=O)c3c2)cc1	-1	0	43*	9	14
Cc1cc(C)c2sc(N(CCCN(C)C)C(=O)c3ccc(S(=O)(=O)N4CCc5ccccc5C4)cc3)nc2c1	39*	0	-1	1	-9
COc1cc(NC(=O)c2cc(OC)c(OC)c(OC)c2)c2ncccc2c1	3	.	5	.	.
Cc1ccc(C(C)C)c(OCC(=O)OCC(=O)c2c(N)n(C)c(=O)n(C)c2=O)c1	-3	0	0	-2	-1
CC(C)[C@H](NC(=O)c1c(F)cccc1F)C(=O)Nc1cccc(Br)c1	8.6*	2	-1	-2	-5
Oc1c(Cl)cc(Cl)cc1C=Nc1cc(C(F)(F)F)ccc1N1CCc2ccccc2C1	-1	-9	29*	2	1
COc1cc(/C=C/C(=O)OCC(=O)Nc2cc(S(=O)(=O)N(C)C)ccc2Cl)ccc1O	8.9*	1	14	0	4
O=C(CSc1nnc(SCc2ccccc2)s1)N/N=C/c1c[nH]c2ccccc12	1	.	10	.	.
C[C@@H]1CN([C@H](C)CO)C(=O)c2cc(Br)cnc2O[C@H]1CN(C)C	0	.	11	.	.
COC1=CC(C)C2CC3OC(O)CC4C(C)=C(OC)C(=O)C(C2(C)C1=O)C34C (centres undefined)	0	.	-1	.	.
Cc1ccc(NC(=O)c2ncn(CC(=O)N[C@H](C)c3cccc4ccccc34)n2)cc1C	0	.	-9	6	0
O=C(Nc1ccccc1Cl)c1cc(C2CCCCN2C(=O)c2cccs2)on1 (centres undefined)	1	.	20	.	.
O=C1C(=Cc2ccccc2O)SC(=S)N1CCCN1CCOCC1	-1	.	6	.	.
O=C(Nc1cccc([N+](=O)[O-])c1)C1C2CC/C=C\CCC21 (centres undefined)	8.9*	0	7	2	-1
Cc1cccc(-c2cnc(C(O)c3ccc(-c4ccccc4)cc3)[nH]2)c1 (centres undefined)	-2	.	16	.	.
O=c1[nH]c(/C=C/c2ccccc2[N+](=O)[O-])nc2ccccc12	8.8*	0	-3	9	3
COc1ccc(/C=N/N2C(=O)CSC2=S)cc1	1	0	0	-2	-2
COc1ccc(-c2nnc(SCc3nc4ccccc4c(=O)[nH]3)o2)cc1	8.2*	-1	-15	1	1
O=S(=O)(Cc1ccccc1)C(c1ccccc1)S(=O)(=O)Cc1ccccc1	-2	.	-5	.	.
CCN(CC)S(=O)(=O)c1ccc(N/N=C(\C)c2ccncc2)c([N+](=O)[O-])c1	-1	0	3	-1	-5
C[C@@H]1CN([C@H](C)CO)C(=O)CCCn2nncc2CO[C@H]1CN(C)Cc1cccc(O)c1	-3	.	2	.	.
O=C(NCCOc1ccccc1Cl)C(=O)NCCOc1ccccc1Cl	1	-1	-3	0	0
Cc1cc(C)cc(NC(=O)COc2coc(CN3CCc4ccccc43)cc2=O)c1	9.2*	0	4	0	-1
SMILES	MC4R ag barr	A1 inh	MC4R antag cAMP	CHOP UPR activ	XBP1 UPR activ
C#CC[N+]1(CC#Cc2ccccc2)CCCC1	-1	0	2	1	3
CCCCCCSC1=C(C#N)C(c2ccccc2)CC(=O)N1 (centres undefined)	10*	0	7	0	0
O=C(Oc1c(CN2CCOCC2)cc(Cl)c2cccnc12)c1ccccc1Cl	-2	0	10	40	19
[O-][n+]1onc2c1CCc1c-2nn(-c2ccccc2Cl)[n+]1[O-]	5	0	37*	-3	-9
CCN(C(=O)CN1C(=O)NC2(CCCC2)C1=O)c1nc2c(C)cccc2s1	-1	.	7	.	.
COc1ccc(N=CC2=C(Nc3ccc(OC)cc3)c3c(C)nn(-c4ccccn4)c3CC2)cc1	.	0	.	59*	6
FC(F)(F)c1ccc(N2CCN(Cc3ccc4c(c3)OCO4)CC2)nc1	9.2*	0	2	3	-1
C=CCNc1nc(Cl)nc(Nc2cc(Cl)ccc2OC)n1	8.8*	0	22	1	4
O=S(=O)(c1ccc(S(=O)(=O)N(Cc2ccccc2)Cc2ccco2)cc1)N1CCCC1	8.5*	0	-1	3	4
COCCCNC(=O)c1cccn2c(=O)c3cc4ccccc4cc3nc12	9.1*	0	-12	7	3
CC(=O)Oc1ccccc1Cn1c(C)c(C(=O)NCCC#N)sc1=O	0	.	-6	.	.
O=C(COC(=O)c1n[nH]c2ccccc12)Nc1ccc(Cl)cc1[N+](=O)[O-]	9.1*	0	-10	2	4
N=c1n(Cc2ccc(Cl)cc2)c2ccccc2n1CC(O)COc1ccccc1 (centres undefined)	12*	0	-10	1	8
COc1ccc(OCC(=O)Nc2cc(S(=O)(=O)N3CCCC3)ccc2Cl)cc1	9.0*	.	-2	1	2
OC[C@@H]1CN(Cc2ccc3c(c2)OCO3)C[C@H](n2cnc3c(N4CCN(c5ccccc5)CC4)ncnc32)O1	2	.	1	.	.
COc1ccccc1NC(=O)c1ccc(NC(=O)CNC(=O)c2ccc(OC)c(OC)c2)cc1	-2	0	10	1	-5
Cc1cccc(OCc2nnc(SCC(=O)Nc3ccc(C)c(Cl)c3)o2)c1	27*	0	-7	0	-3
Cn1nc(C(=O)Nc2ccccc2Cl)cc1C(=O)Nc1ccccc1Cl	9.3*	0	4	1	0
Cc1ccc(S(=O)(=O)NC(C)(C)CN2CCC(Cc3ccccc3)CC2)cc1	8.4*	.	16	2	-1
COc1ccccc1NC(=O)CSc1nc2c(sc3ccccc32)c(=O)n1CCN(C)C	-1	0	1	-1	-3
CC(=O)Nc1sc2c(c1C#N)CCC(C)C2 (centres undefined)	0	0	1	3	-1
CCC1C(c2ccccc2)N(C)C(c2ccccc2)CC1(O)c1ccccc1 (centres undefined)	4	0	18	0	9
CC(C)Oc1ccc(CN2CCC2(C)C(=O)Nc2cccc3cccnc23)cc1 (centres undefined)	-1	.	4	.	.
